Experimental data gathered from unrelated publications.
Lines come from different studies, so protocols differ.
Sample: plasma

CC(C)(O)c1ccccc1-c1ccc2[nH]c(/C=C/c3ccc(C(F)(F)F)cc3)nc2c1 has an AUC(0-t) of 5160 ng·h/mL (male human; oral, 30 mg, single dose, fasted, healthy volunteers).
CS(=O)(=O)CCC#N gave an AUC of 70300 ng·h/mL (human; oral, 100 mg, multiple doses, once daily).
Cn1cc(-c2ccc(S(=O)(=O)[C@@H]3C[C@@H](C(=O)NC4(C#N)CC4)N(C(=O)C4(C(F)(F)F)CC4)C3)c(C(F)(F)F)c2)cn1 has an AUC(0-inf) of 995 ng·h/mL (human; oral, 10 mg, single dose, fasted, healthy volunteers).
Cc1ccc(C(=O)N(CCCN)[C@@H](c2oc3cc(Cl)ccc3c(=O)c2Cc2ccccc2)C(C)C)cc1 gave an AUC of 5160 ng·h/mL (human; intravenous, 4 mg/m², single dose, patients, infusion).
With CO[C@H]1CC[C@H](N2C(=O)CNc3ncc(-c4ccc(C(C)(C)O)nc4)nc32)CC1 the AUC(0-t) was 383 ng·h/mL (human; oral, 15 mg, multiple doses, patients).
For COc1cc(C(=O)NC2CCN(C)CC2)c(F)cc1Nc1ncc(C(F)(F)F)c(Oc2cccc3c2C(=O)N(C)C3)n1, the AUC was 79.6 µM·h (human; oral, 300 mg, multiple doses, once daily, steady state, patients).
CC(C)n1cc(C#N)c2cc(-n3cc(C(=O)O)cn3)ccc21 gave an AUC(0-t) of 43900 ng·h/mL (human; oral, 200 mg, single dose, fasted, healthy volunteers).
The AUC(0-inf) of CCc1nc2c(C)cc(N3CCN(CC(=O)N4CC(O)C4)CC3)cn2c1N(C)c1nc(-c2ccc(F)cc2)c(C#N)s1 is reported as 500 ng·h/mL (human; oral, 20 mg, single dose, fed, healthy volunteers).
For COc1ccc([C@@H]2CN(C(=O)[C@@H](O)CO)C[C@@]2(C)[C@@H](C)O)cc1OC1CN(c2ccc(C)cn2)C1, the AUC(0-t) was 2750 ng·h/mL (human; oral, 10 mg, single dose, healthy volunteers).
The AUC(0-t) of COCCOc1cnc2ccn([C@H](C)c3nnc4c(F)cc(-c5cnn(C)c5)cn34)c(=O)c2c1 is reported as 55900 ng·h/mL (human; oral, 300 mg, multiple doses, once daily, patients).
Cn1c(=O)oc2ccc(-c3ccc(C[C@@H](C#N)NC(=O)[C@@H]4CNCCCO4)cc3)cc21 gave an AUC of 13.2 µM·h (male human; oral, 35 mg, single dose, healthy volunteers).
